M5 antag = human M5 muscarinic receptor antagonists, primary screen, CHO cells, Fluo-8 calcium fluorescence. Muscarinic acetylcholine receptor M5 (Homo sapiens), P08912. CHO-hM5 cells, ACh EC80. inhibition, % at 3 µM. 360,000 tested, 0.59% active. AID 624040, 2012;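 active = inhibition above a per-plate cutoff, the mean of that plate's test compounds plus 3 SD, cut at about 27% in these data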
M5 PAM = human M5 muscarinic receptor positive allosteric modulators, primary screen, CHO-K1 cells, Fluo-8 calcium fluorescence | Muscarinic acetylcholine receptor M5 (Homo sapiens), P08912 | CHO-K1 hM5, ACh EC20 PAM; 0% = ACh EC20, 100% = ACh EC100 | activation, % at 3 µM | 360,000 tested, 0.3% active | AID 624038, 2012;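 active = activation above the run cutoff, the mean activation of all test compounds plus 3 SD, cut at about 18% in these data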
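Probe or stimulus: acetylcholine, EC20 level; Assay system: human M5 receptor in CHO-K1 cells; Schedule: compound preincubation 140 s before EC20 acetylcholine addition; Technique: intracellular calcium via Fluo-8 fluorescence; Dosing: single-point, 3 µM nominal; Read-out basis: percent activation from peak-over-basal fluorescence ratio, scaled EC20-to-EC100 acetylcholine; Repeats: one well per compound, no replicates.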
CHRM4 antagonist = human M4 muscarinic receptor antagonists, primary screen, CHO cells, Fluo-8 calcium fluorescence | inhibition, % at 3 µM | CHO-hM4 cells, ACh EC80 | 360,000 tested, 0.73% active;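 active = inhibition above its plate's cutoff, the mean inhibition of sample wells plus 3 SD, cut at about 27% in these data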
Target sequence (P08173 whole entry, looked up): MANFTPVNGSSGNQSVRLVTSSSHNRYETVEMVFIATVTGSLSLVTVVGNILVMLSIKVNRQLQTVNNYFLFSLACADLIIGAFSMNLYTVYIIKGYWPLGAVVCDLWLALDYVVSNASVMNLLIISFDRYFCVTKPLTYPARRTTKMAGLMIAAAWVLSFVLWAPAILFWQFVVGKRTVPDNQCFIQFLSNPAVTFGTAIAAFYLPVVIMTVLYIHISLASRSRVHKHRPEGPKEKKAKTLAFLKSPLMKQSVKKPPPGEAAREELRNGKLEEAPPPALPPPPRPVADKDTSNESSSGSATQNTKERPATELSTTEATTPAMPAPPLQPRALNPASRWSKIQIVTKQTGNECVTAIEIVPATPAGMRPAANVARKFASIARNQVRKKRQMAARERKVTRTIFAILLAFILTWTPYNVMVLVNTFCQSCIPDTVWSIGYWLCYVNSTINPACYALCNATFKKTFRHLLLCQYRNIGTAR
M5 ag = human M5 muscarinic receptor agonists, primary screen, CHO-K1 cells, Fluo-8 calcium fluorescence; Muscarinic acetylcholine receptor M5 (Homo sapiens), P08912; CHO-K1 hM5 cells; 0% DMSO wells, 100% maximal acetylcholine response; activation, % at 3 µM; 360,000 tested, 0.19% active;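 active = activation above the run's mean over test compounds plus 3 SD, cut at about 23% in these data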;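 also: signal is peak over basal fluorescence ratio across the kinetic read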
CHRM4 PAM = human M4 muscarinic receptor positive allosteric modulators, primary screen, CHO-K1 cells, Fluo-8 calcium fluorescence; CHO-K1 hM4/Gqi5, ACh EC20; 0% = ACh EC20, 100% = maximal ACh; activation, % at 3 µM; 360,000 tested, 0.4% active;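 active = activation above its plate's cutoff, the mean activation of sample wells plus 3 SD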
CHRM4 agonist = human M4 muscarinic receptor agonists, primary screen, CHO-K1 cells, Fluo-8 calcium fluorescence | CHO-K1 hM4/Gqi5; vehicle 0%, full acetylcholine response 100% | activation, % at 3 µM | 360,000 tested, 0.14% active | AID 624127, 2012;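 active = activation above the run mean over all test wells plus 3 SD, cut at about 32% in these data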;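 also: peak over basal fluorescence ratio per well then scaled between controls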
Each line names hits and unclear results; the compound was inactive in the other large screens. Compounds with a hit are over-represented: about 1.9% of the library has one in this group of screens.

Cc1nnc(SCCn2c(N3CCCC(C)C3)nc3c2c(=O)[nH]c(=O)n3C)s1 (stereo not drawn)	M5 PAM 19
COc1ccc(C(=O)Nc2c3c(nn2-c2ccc(Cl)cc2)CS(=O)(=O)C3)cc1	M5 PAM 25
CCOc1cc(/C=C2\CCC/C(=C\c3cc(Cl)c(O)c(OCC)c3)C2=O)cc(Cl)c1O	CHRM4 antagonist 47.2
COc1ccc(NC(=O)Cc2ccccc2)cn1	none
Cc1ccc(N2CCN(C(=O)C(=O)c3cccc(Br)c3)CC2)cc1	none
O=C(N/N=C/c1cccc2ccccc12)C(=O)N1CCCC1	M5 PAM 18
CC(C)(C)NC(=O)NC(=O)CN1C(=O)NC(c2ccccc2)(c2ccccc2)C1=O	none
CCOC(=O)C1=C(COC(=O)c2ccc(Cl)nc2)NC(=O)NC1C (stereo not drawn)	none
COc1cc(S(=O)(=O)NCc2ccncc2)ccc1Br	M5 antag 35.3
CC(=O)N(Cc1ccccc1)c1ccc(C(=O)O)cc1	M5 PAM 25
O=C1CC(=O)N(CCNc2ncc(C(F)(F)F)cc2Cl)C(=O)N1	none
CCN(CC)CCN1C(=O)/C(=C\c2ccc(Cl)c([N+](=O)[O-])c2)SC1=Nc1ccc(OC)cc1	M5 antag 30
COc1ccc(/C=C/C(=O)NCC(=O)N/N=C(/CCC(=O)O)c2ccccc2)cc1	CHRM4 antagonist 29.7
CNc1ccc2c3c(cccc13)C(=O)N(C)C2=O	M5 antag 43.1, CHRM4 antagonist 40.1, M5 ag 124.6, CHRM4 agonist 229.2
CCOc1ccc(C(=O)NN2CCOCC2)cc1	none
C[C@@H]1COC(=O)[C@H](CC(=O)OC(C)(C)C)C/C=C\C[C@H](CC(=O)N(CCO)Cc2ccccc2)C(=O)N1	none
CNC(=O)Nc1ccccc1C(=O)NCc1ccccc1	CHRM4 antagonist 86.6
CCN(CC)CCOC(=O)C1(c2ccccc2)CCOCC1	none
CC(=O)Nc1cc(-c2cccc(C(=O)NCCN(C)C)c2)cn2c(-c3cccc(C(F)(F)F)c3)cnc12	none
COc1ccc(C2(C)NC(=O)N(CC(=O)c3cc(C)n(C4CC4)c3C)C2=O)cc1 (stereo not drawn)	M5 ag 42, CHRM4 agonist 35
CCOc1cccc(/C=C(/C#N)c2nc3ccccc3[nH]2)c1OCC(=O)O	none
COC(=O)c1cnc(Oc2ccc(NC(=O)NC(=O)c3c(F)cccc3Cl)cc2)cc1C(F)(F)F	none
O=C(CCS(=O)(=O)c1ccc(F)cc1)Nc1nccs1	none
COc1ccc(F)cc1CSc1nnnn1-c1ccc(O)cc1	none
O=C(Nc1ccc(Cl)cc1)Nc1ccccc1NS(=O)(=O)c1cccs1	M5 antag 44.2
O=S(=O)(c1ccccc1)N1N=C(c2cccs2)CC1c1ccc(Br)cc1 (stereo not drawn)	CHRM4 PAM 20.8
C=CCn1nc(-c2ccccc2)cc1C(=O)OCC	M5 PAM 21.5
O=C(CN1C(=O)NC2(CCc3ccccc32)C1=O)NCc1ccc(Cl)cc1 (stereo not drawn)	CHRM4 PAM 23.7
CCCCCNC(=O)C(CCc1ccccc1)n1c(=O)c(-c2ccccc2)nc2ccccc21 (stereo not drawn)	CHRM4 antagonist 31
